Reference: ChEMBL document CHEMBL4513216, “Probing the Open Global Health Chemical Diversity Library for Multistage-Active Starting Points for Next-Generation Antimalarials” (ACS Infect Dis, 2020)

Assay: Toxicity liver stage against HepG2, at 10uM
Format: cell-based
Design: test concentration 10 uM, cell line HepG2-A16-CD81EGFP
Settings: human, HepG2-A16-CD81EGFP cells; read-out: INHIBITION
In short: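 Uninfected HepG2-A16-CD81EGFP cells, 3 × 10^3 per well, 1536-well, plated on prespotted compound at 10 μM final, parasite-free screening media added to match infected plates; puromycin 10 μM positive, DMSO 0.5% negative; run in parallel with 48 h PbLuc assay at 37 °C, 5% CO2; viability by CellTiter-Glo luminescence, normalized to controls.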

O=C1CCCc2nccc(-c3ccccc3)c21
cytotoxicity at 10 µM: 3.15%

Cc1n[nH]c(=O)c2c(NC(=O)CN3CCOC(C)C3)oc(C)c12 (configuration not stated)
cytotoxicity at 10 µM: -0.524%

COc1ccc2c(c1)nc1n2[C@@H](CNC(=O)c2ccccn2)COC1
cytotoxicity at 10 µM: -3.03%

COc1ccc2c(ccn2CCC(=O)NCc2ccc(C(=O)O)cc2)c1
cytotoxicity at 10 µM: 2.25%

COC(=O)c1ccc(C2SCC(=O)Nc3c2cnn3C(C)(C)C)cc1 (configuration not stated)
cytotoxicity at 10 µM: 2.06%

O=C1CC(NS(=O)(=O)c2ccc3ccccc3c2)CN1 (configuration not stated)
cytotoxicity at 10 µM: 3.94%

O=C(NCCn1nc(-n2cncn2)ccc1=O)c1ccc(F)cc1F
cytotoxicity at 10 µM: -8.78%

Cc1noc(C2CCC3(CCN(C(=O)c4cc(C5CC5)on4)CC3)O2)n1 (configuration not stated)
cytotoxicity at 10 µM: 3.1%

Cn1ccnc1Sc1ccc(S(N)(=O)=O)cn1
cytotoxicity at 10 µM: -1.6%

COc1cc2nc(C)n(CC(=O)O)c(=O)c2cc1OC
cytotoxicity at 10 µM: 5.68%

COc1cc(CCC(C)O)c(OC)c2c1OCO2 (configuration not stated)
cytotoxicity at 10 µM: 6.79%

CN(C)CC(=O)N1Cc2nc(C(=O)NCc3ccncc3)oc2C1
cytotoxicity at 10 µM: -8.58%

CCC1=N[C@@]2(CC[C@@H]3CN(S(=O)(=O)N(C)C)C[C@@H]32)C(=O)N1CC(C)C
cytotoxicity at 10 µM: 10.3%

Cc1nc(N2CCN(C(=O)c3ccco3)CC2)c2c(n1)c(C)nn2C
cytotoxicity at 10 µM: 12.1%

CCc1noc(C2CCCCN2C(=O)c2ccc3c(c2)OCO3)n1 (configuration not stated)
cytotoxicity at 10 µM: 1.75%

Cc1nn(C)c2cnn(CC(=O)NCCc3ccccc3)c12
cytotoxicity at 10 µM: 13.4%

CN(C)c1nccnc1C1CCCN(c2cnccn2)C1 (configuration not stated)
cytotoxicity at 10 µM: -4.92%

CC(C)N1CC[C@@](C)(O)[C@H](n2ccc(=O)[nH]c2=O)C1
cytotoxicity at 10 µM: 6.61%

COc1ccc(-c2cnc(N(C)C)nc2C2CN(C(C)=O)CCO2)cc1 (configuration not stated)
cytotoxicity at 10 µM: -31.9%

CS(=O)(=O)c1ccccc1-n1cc(NC(=O)CC2C=CCC2)cn1 (configuration not stated)
cytotoxicity at 10 µM: 1.78%

CC1(C)CCN1C(=O)c1cc(F)cc2[nH]cnc12
cytotoxicity at 10 µM: -7.09%

Cc1nn(C)c(Cl)c1C1CCCN1Cc1nnc(C2CC2)n1C (configuration not stated)
cytotoxicity at 10 µM: -2.24%

CC(O)CN1CCN(C(=O)CCOC(C)C)CC1 (configuration not stated)
cytotoxicity at 10 µM: -3.86%

NC(=O)CCn1ccc(NC(=O)c2ccc(Br)o2)n1
cytotoxicity at 10 µM: -1.39%

CCc1ncc2c(n1)CN(Cc1nnc(CC)o1)CC2
cytotoxicity at 10 µM: -8.8%

O=C(C1CC1)N1CCCC1c1nnc2n1CCCCC2 (configuration not stated)
cytotoxicity at 10 µM: -0.614%

CCc1nc(CN(C)Cc2nnc(-c3cccs3)o2)cs1
cytotoxicity at 10 µM: 6.37%

Cc1nsc(NC2CCN(c3ccccc3OC(F)F)C2=O)n1 (configuration not stated)
cytotoxicity at 10 µM: 2.14%

CN(Cc1cc(=O)c(O)co1)C1CCCN(c2ccccc2)C1 (configuration not stated)
cytotoxicity at 10 µM: -3.17%

Cc1n[nH]c(C2CN(CCCOc3cccc(Cl)c3)CCO2)n1 (configuration not stated)
cytotoxicity at 10 µM: -5.57%

CCc1ncc(C(=O)NC(C)(C)CC)s1
cytotoxicity at 10 µM: -0.343%

CC(C)CN1C(=O)C2(CCCC2)NC1c1cccnc1 (configuration not stated)
cytotoxicity at 10 µM: 3.71%

Cc1csc(C(C#N)C(=O)Nc2ccccc2)n1 (configuration not stated)
cytotoxicity at 10 µM: 12.6%

CN(C)C(=O)N1CCN(C(=O)c2ccn3ccnc3c2)CC1
cytotoxicity at 10 µM: -5.02%

COc1cc(C(=O)N(CCC#N)Cc2ccccn2)cc(OC)c1C
cytotoxicity at 10 µM: -15.1%

COCCCN(CCOC)C(=O)Nc1ccc(C)cc1C
cytotoxicity at 10 µM: 4.16%

CCn1ccnc1CN1CCN(CCC(=O)NC(C)(C)C)CC1C (configuration not stated)
cytotoxicity at 10 µM: -15.8%

Cn1cccc1C(=O)NC[C@H]1C[C@@H]2CN(C(=O)c3ccco3)C[C@@H]2O1
cytotoxicity at 10 µM: -105%

CC(=O)N1CCCC2(CCN(c3nncs3)C2)C1 (configuration not stated)
cytotoxicity at 10 µM: -103%

CC(=O)N1CC2(CCNCC2)c2cc(C)ccc21
cytotoxicity at 10 µM: -73.2%

O=C(C1CCOCC1)N1C[C@@H]2[C@@H](C1)OCC(=O)N2CC1CC1
cytotoxicity at 10 µM: 2.29%

CN1CCN(CC2CC2)C(=O)c2cnc(N3CCCCC3)nc21
cytotoxicity at 10 µM: 4.84%

Cc1nonc1OCCNC(=O)COc1ccc(F)cc1F
cytotoxicity at 10 µM: -1.17%

Cc1cc(C)n(Cc2cc(C(=O)N3CCCCC3c3nccs3)n[nH]2)n1 (configuration not stated)
cytotoxicity at 10 µM: 13.8%

O=C1CSc2ccccc2N1Cc1noc(C2CCCO2)n1 (configuration not stated)
cytotoxicity at 10 µM: 8.35%

CCC(C(=O)NC1(COC)CCCC1)n1cccn1 (configuration not stated)
cytotoxicity at 10 µM: -3.41%

CC(C)=CCn1ncc(N2CCOCC2)cc1=O
cytotoxicity at 10 µM: -9.96%

O=C(NCCc1c[nH]cn1)c1ccc(S(=O)(=O)NC2CCCC2)cc1
cytotoxicity at 10 µM: -7.2%

COc1ccccc1CN1C(=O)O[C@@H]2CN(S(=O)(=O)N(C)C)C[C@@H]21
cytotoxicity at 10 µM: 2.54%

Cc1cc(C)n(CCCN(CCN2CCOCC2)Cc2ccco2)n1
cytotoxicity at 10 µM: 8.97%

CCc1cnc(NCc2ccccc2Cn2cccn2)nc1
cytotoxicity at 10 µM: -2.45%

COc1cc(OC)c2nc(NCCN3CCNC3=O)cc(C)c2c1
cytotoxicity at 10 µM: -3.4%

CCCOC1CCCN(c2nc(CC)nc3c2cnn3C)C1 (configuration not stated)
cytotoxicity at 10 µM: -3.29%

CC(C)Oc1cccc2c1c(NC(=O)CN(C)C)nn2CC(F)(F)F
cytotoxicity at 10 µM: -9.69%

Cc1nn(-c2ccccc2)c2nc(C(C)(C)CN3CCN(C)CC3)[nH]c12
cytotoxicity at 10 µM: -2.13%

CCN1CCCC(c2c(-c3ccccc3)ncn2CCc2c[nH]cn2)C1 (configuration not stated)
cytotoxicity at 10 µM: -10.9%

O=C(NCCn1ccnc1-c1cc2n(n1)CCNC2)c1ccc(F)cc1
cytotoxicity at 10 µM: -16.9%

CCN(Cc1ccc(O)c(C(=O)O)c1)CC1CCOCC1
cytotoxicity at 10 µM: -5.24%

O=C(c1cncc(N2CCC3(CC2)NCCNC3=O)n1)N1CCCCC1
cytotoxicity at 10 µM: -2.4%

COCC(=O)N1CCC(C(=O)Nc2ccc(S(N)(=O)=O)cc2)CC1
cytotoxicity at 10 µM: -1.47%

CC(C)c1ccnc(N[C@H]2COC[C@@H]2N2CCCC2)n1
cytotoxicity at 10 µM: -4.48%

CN1CC(c2ccccc2)CC12CCN(C(=O)c1ccncc1)CC2 (configuration not stated)
cytotoxicity at 10 µM: -7.96%

CCCn1cc(C(=O)N(C)Cc2nc(-c3ccccn3)no2)c(C)n1
cytotoxicity at 10 µM: 0.334%

CC(C)(N)CN1CCC(c2nnc(CN3CCCC3)n2C2CC2)CC1
cytotoxicity at 10 µM: 19.2%

Cc1cc(C(=O)N2CCCC2)ccc1NCC(=O)N1CCOCC1
cytotoxicity at 10 µM: -5%

CC(C)OCCCNC(=O)CS(=O)(=O)Cc1ccc(C(C)C)cc1
cytotoxicity at 10 µM: 0.239%

O=C(Nc1cccc(F)c1)C1CCCN1c1nccs1 (configuration not stated)
cytotoxicity at 10 µM: -4.72%

COc1cccc(CNCC2CCN(CC(C)O)CC2)c1OC (configuration not stated)
cytotoxicity at 10 µM: -0.191%

CSCC(=O)N1CCCN(Cc2cscn2)CC1
cytotoxicity at 10 µM: -5.28%

Cc1nc(C)n(CC2CCCN(CC(=O)N3CCCC3)C2)n1 (configuration not stated)
cytotoxicity at 10 µM: -8.31%

CC(Cc1cccs1)C(=O)NCc1cccc(N2CCCC2=O)c1 (configuration not stated)
cytotoxicity at 10 µM: 2.4%

CC1CN(C(=O)NCCCn2cncn2)CCO1 (configuration not stated)
cytotoxicity at 10 µM: -6.82%

Cn1ccnc1C1(O)CCN(C(=O)Cc2ccccc2)CC1
cytotoxicity at 10 µM: 5.09%

CCCc1nnsc1C(=O)N1CCN(CC(O)c2ccco2)CC1 (configuration not stated)
cytotoxicity at 10 µM: -7.86%

Cc1cccc(CN2CC3(CCN(S(=O)(=O)C4CC4)CC3)OCC2=O)n1
cytotoxicity at 10 µM: -3.27%

O=C1NCCCCC1NCc1csc(-c2ccccn2)n1 (configuration not stated)
cytotoxicity at 10 µM: 7.5%

Cc1ccc2c(n1)N(C)CCN(C(=O)C1CC1)C2
cytotoxicity at 10 µM: -2.15%

O=C(c1cocn1)N1CCC2(CC1)COC(COCc1ccccn1)C2 (configuration not stated)
cytotoxicity at 10 µM: -116%

O=C1[C@H]2CN(Cc3ccoc3)C[C@H]2CN1Cc1cccnc1
cytotoxicity at 10 µM: -76.5%

CN(C)C(=O)CN1C[C@H]2CC[C@@H](C1)N(C(=O)CCCn1cncn1)C2
cytotoxicity at 10 µM: 0.612%

C/C(Cl)=C/CNC(=O)C1CCC2(CC1)CN(C)C(=O)c1ccccc1O2 (configuration not stated)
cytotoxicity at 10 µM: 4.52%

O=C(O)c1cc(C=Cc2cccc3ccccc23)ncn1
cytotoxicity at 10 µM: -12.1%
